Hits are enriched below; roughly 2.4% of the tested compounds scored in any of these assays.
Tb MetRS inh: blocks T. brucei methionyl-tRNA synthetase activity; purified T. brucei MetRS, ATP depletion, Kinase-Glo luminescence; AID 624268; actives 0.4% (n = 360,000); inhibition, % at 11.9 µM;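 active = inhibition above a per-plate cutoff of the control wells' mean inhibition plus 3 SD, cut at about 5.5% in these data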
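Dosing: 11.9 µM compound single dose, 0.9% DMSO; Assay system: purified T. brucei MetRS enzyme; Measured by: Kinase-Glo luciferase luminescence reporting remaining unconsumed ATP; Schedule: 15 min plus 2 h at 25 °C.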
Neddyl block: blocks human cullin neddylation; actives 0.58% (n = 360,000); inhibition, % at 25 µM; P61081+Q13564; TR-FRET cullin neddylation, biochemical; AID 651699; in the data active = inhibition above about 36%
CSN deneddyl inh: inhibitors of human CSN-mediated cullin deneddylation. Q92905. AID 651999. inhibition, % at 12.5 µM. actives 0.38% (n = 360,000). Purified CSN, SCF-Nedd8-OG deneddylation, fluorescence polarization;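 active = pattern-corrected inhibition above about 35%, with an unprinted fluorescence ratio check between 0.5 and 1.5, limit read from the data, passing the limit was not always enough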
Target sequence (Q92905 whole entry, looked up, one chain of several): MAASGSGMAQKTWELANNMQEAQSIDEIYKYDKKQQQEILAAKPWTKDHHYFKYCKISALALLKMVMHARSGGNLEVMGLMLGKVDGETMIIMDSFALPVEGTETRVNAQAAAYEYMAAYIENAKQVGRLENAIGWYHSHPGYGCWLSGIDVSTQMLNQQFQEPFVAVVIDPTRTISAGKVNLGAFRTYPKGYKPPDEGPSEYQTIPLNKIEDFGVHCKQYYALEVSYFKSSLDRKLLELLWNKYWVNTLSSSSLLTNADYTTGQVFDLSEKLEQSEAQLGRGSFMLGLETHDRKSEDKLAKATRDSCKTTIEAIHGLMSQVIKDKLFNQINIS
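Material: human Csn5 produced in HEK293T cells; Input: enzyme 0.24 nM; Reagent: SCFSkp2-Nedd8OG substrate at 10 nM final; Dosing: 12.5 µM compound; Incubation: 90 min reaction at room temperature; Detection: fluorescence polarization of the substrate; Evaluation: % inhibition of substrate cleavage by Csn5; Control set: substrate-only high control, full reaction low control.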
PREPL inhibitor: inhibitors of human prolyl oligopeptidase-like enzyme PREPL; Q4J6C6; recombinant PREPL, fluorescence polarization activity-based probe; inhibition, % at 5.96 µM; actives 0.68% (n = 320,000); AID 2751; in the data active = inhibition above about 43%
HNF4A DNA FP: change in binding of human HNF4 alpha to DNA. activity change, % at 10 µM. P41235. HNF4a-FITC DNA binding, fluorescence polarization, 1 h. actives 0.3% (n = 360,000). AID 1224865; in the data active = activity change above about 30%, passing the limit was not always enough
Rpn11 block: inhibitors of human proteasome Rpn11. AID 588493. inhibition, % at 20 µM. actives 0.59% (n = 360,000). human 26S proteasome, Ub4-pepOG fluorescence polarization; 20S core pre-blocked with epoxomicin. O00487;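 active = inhibition at 20 µM, scaled to each plate's controls, above about 33%, limit read from the data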
TbMetRS confirm: confirmation of Trypanosoma brucei MetRS inhibitors; shares compounds with Tb MetRS inh; T. brucei MetRS enzyme, luminescence (ATP depletion); inhibition, % at 11.9 µM; actives 93% (n = 1,400); AID 624412; in the data active = inhibition above about 7%
Jurkat cytotox: counter-screen for T. brucei MetRS inhibitors: Jurkat cell cytotoxicity | shares compounds with Tb MetRS inh | actives 12% (n = 1,400) | inhibition, % at 8.3 µM | Jurkat cells viability, ATP luminescence; in the data active = inhibition above about 15%
TbMetRS FP orth: T. brucei MetRS inhibition, orthogonal assay; inhibition, % at 11.9 µM; AID 651607; purified T. brucei MetRS, fluorescence polarization; actives 44% (n = 1,400); shares compounds with Tb MetRS inh; in the data active = inhibition above about 17%
Hits are given with their value; - = inactive; . = no result given.

SMILES	Tb MetRS inh	Neddyl block	CSN deneddyl inh	PREPL inhibitor	HNF4A DNA FP	Rpn11 block	TbMetRS confirm	Jurkat cytotox	TbMetRS FP orth
Cc1cc(Cn2nc(-c3ccccc3)cc2C(=O)NCc2cccc(Br)c2)on1	54	-	-	-	-	-	84	-	68
O=C(NCCCCc1ccccc1)Nc1ccc(F)cc1	15	-	-	-	-	-	32	-	21
O=C(Nc1ccccc1C(=O)Nc1ccc(Cl)cc1)c1cccnc1	-	-	-	-	-	-	.	.	.
CCN(CC)c1ccc(/C=C2\CCC(/C=C(\C#N)C(=O)Nc3ccccc3F)=C2N2CCOCC2)cc1	-	-	-	.	-	-	.	.	.
COc1ccc(NC(=O)c2cc(-c3cc(F)ccc3OC(C)C)n[nH]2)c(C)c1	-	-	-	.	-	-	.	.	.
O=C1Nc2ccccc2N=C(c2ccccc2)c2ccccc21	-	-	-	-	-	-	.	.	.
Cc1ccc(-n2nc(C(=O)NCc3ccco3)c3c4ccccc4n(C)c3c2=O)cc1	-	-	-	-	-	-	.	.	.
Cc1ccc(NC(=O)CN(C)C(=O)c2ccc(C(F)(F)F)cc2)cc1	6.2	-	-	-	-	-	26	-	-
O=C(Nc1ccc(Cl)cc1)Nc1cc(S(=O)(=O)N2CCOCC2)ccc1N1CCCC1	38	-	-	-	-	-	60	-	35
COc1cc(-c2noc(C)c2C(=O)NCCCn2ccnc2)cc(OC)c1OC	-	-	-	-	-	-	.	.	.
COCc1cc(C)nc2sc(C(=O)Nc3cccc(OC)c3)c(N)c12	-	.	-	-	-	-	.	.	.
COc1ccc(N/C=C\C(=O)c2ccc3c(c2)OCO3)cc1	-	-	-	-	-	-	.	.	.
O=C(/C=C/c1ccc(Br)cc1)NC(=O)c1ccccc1O	7.2	-	-	-	-	-	8.8	-	-
COC(=O)[C@H](NC(=O)c1cc(-c2ccccc2)sc1N)C(C)C	-	-	-	.	-	.	.	.	.
CC(C)(C)NC(=O)COC(=O)c1snc(C(=O)NC2CCCCC2)c1N	-	-	-	-	-	-	.	.	.
O=C(Nc1ccc(Cl)cc1)N(Cc1nc2ccccc2c(=O)[nH]1)Cc1cccs1	9.8	-	-	-	-	-	37.7	-	18.9
O=C(Nc1cccc(/C=C/c2ccccn2)c1)c1ccc(-n2cncn2)c([N+](=O)[O-])c1	23	-	-	-	-	-	62	22	55
OCCNc1nc(Nc2ccccc2)nc2ccccc12	11	-	-	-	-	-	31	-	-
Cn1c(C(=O)NCCCN2CCN(c3ccccc3F)CC2)cc2c(=O)[nH]c3ccccc3c21	-	-	-	-	-	-	.	.	.
O=C(NCc1nc2ccccc2[nH]1)c1ccc(S(=O)(=O)N2CCOCC2)cc1	12	-	-	-	-	-	21	-	-
CC(C)CC(c1nc2ccccc2[nH]1)n1c(-c2ccccc2Br)nc2ccccc21 (stereo unspecified)	-	-	-	.	-	-	.	.	.
CCN1C(=O)C(CC(=O)Nc2ccc(OC)cc2)N(CCc2ccccc2F)C1=S (stereo unspecified)	33	-	-	-	-	-	34	18	21
CC(C(=O)Nc1ccc(O)cc1)c1cccc(C(=O)c2ccccc2)c1 (stereo unspecified)	21.8	-	-	-	-	-	30.1	18.8	31.3
CC1(C)C2CCC1(CS(=O)(=O)NCc1ccc(Cl)cc1Cl)C(=O)C2 (stereo unspecified)	7.6	-	-	-	-	-	21	-	-
CCN(CC(=O)Nc1c(F)cccc1F)C(=O)c1ccc(-n2cncn2)c([N+](=O)[O-])c1	-	-	-	-	-	-	.	.	.

Compound activity: PubChem BioAssay, several laboratories
